In ChEMBL document CHEMBL1158756, “Hassallidin A, a glycosylated lipopeptide with antifungal activity from the cyanobacterium Hassallia sp” (2005):
Converted amounts (≈) assume the structure as drawn. The source made the active and inactive calls. The rule behind the calls is not given here. Positions of bridges follow the written chain, without caps; N, C: chain ends. Non-standard residues stand in square brackets, D forms with d. Residues, ends and D or L forms follow the SMILES beside them. *: point of attachment. X2 = OC[C@H]1O[C@@H](*)[C@@H](O)[C@@H](O)[C@@H]1O; NMeT = CN[C@H](C(=O)O)[C@@H](C)O; X1 = CCCCCCCCCCCC(O)C(O)C(=O)*; Dhb = C/C=C(\N)C(=O)O

Tests used:
Candida albicans [1] = experiment: Antifungal activity against Candida albicans at 10 ug by disk diffusion assay; format: functional, organism-based
In short: (§1)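 Disk diffusion on malt agar plates; each disk carried 10 µg in 30 µL of 50% MeOH.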

Fusarium sambucinum = experiment: Antifungal activity against Fusarium sambucinum at 10 ug by disk diffusion assay; format: functional, organism-based; in short: as §1
Candida albicans [2] = experiment: Antifungal activity against Candida albicans after 24 hrs; format: functional
In short: (§2)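 Broth microdilution in RPMI-1640; each well held 240 µL medium, 10 µL inoculum (prepared per NCCLS guidelines) and 50 µL of test solution in 50% MeOH. The test solution was a 2-fold series from a 92 µg/mL stock, 4.6 down to 0.14 µg per 50 µL. A drug-free well served as control. Incubation at 35 °C, 24 h for C. albicans and 48 h for A. fumigatus. Growth was read as OD595. MIC was the highest dilution well free from growth. Run in triplicate.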

Aspergillus fumigatus [3] = experiment: Antifungal activity against Aspergillus fumigatus at 10 ug by disk diffusion assay; format: functional, organism-based; in short: as §1
Bacillus subtilis = experiment: Antimicrobial activity against Bacillus subtilis at 10 ug by disk diffusion assay; format: functional, organism-based
In short: (§3)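 Disk diffusion on LB-agar plates; each disk carried 10 µg in 30 µL of 50% MeOH.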

Ustilago maydis = experiment: Antifungal activity against Ustilago maydis at 10 ug by disk diffusion assay; format: functional, organism-based; settings: Mycosarcoma maydis; in short: as §1
Nakaseomyces glabratus = experiment: Antifungal activity against Candida glabrata at 10 ug by disk diffusion assay; format: functional, organism-based; in short: as §1
Penicillium sp. = experiment: Antifungal activity against Penicillium sp. at 10 ug by disk diffusion assay; format: functional, organism-based; in short: as §1
Aspergillus niger = experiment: Antifungal activity against Aspergillus niger at 10 ug by disk diffusion assay; format: functional, organism-based; in short: as §1
Aspergillus fumigatus [4] = experiment: Antifungal activity against Aspergillus fumigatus after 48 hrs; format: functional; in short: as §2
Escherichia coli = experiment: Antimicrobial activity against Escherichia coli at 10 ug by disk diffusion assay; format: functional, organism-based; in short: as §3
Streptomyces = experiment: Antimicrobial activity against Streptomyces versicolor at 10 ug by disk diffusion assay; format: functional, organism-based; in short: as §3

MIC (Candida albicans [2]): 4.8 µg/mL (≈ 3.47 µM) | MIC (Aspergillus fumigatus [4]): 4.8 µg/mL (≈ 3.47 µM)
Compound: C/C=C1\NC(=O)[C@H](Cc2ccc(O)cc2)NC(=O)[C@H]([C@@H](C)O)NC(=O)[C@@H](NC(=O)[C@@H](NC(=O)C(O)C(O)CCCCCCCCCCC)[C@@H](C)O)[C@@H](C)OC(=O)[C@H](CCC(N)=O)NC(=O)[C@H]([C@@H](C)O[C@@H]2O[C@H](CO)[C@@H](O)[C@H](O)[C@@H]2O)N(C)C(=O)CNC(=O)[C@H](CCC(N)=O)NC1=O (some centres not stated) [HASSALLIDIN A] (X1-TTTY[Dhb]QG[NMeT](X2)Q; ester 2-C)
Activity (Candida albicans [1]): Active | Activity (Fusarium sambucinum): Active | Activity (Aspergillus fumigatus [3]): Active | Activity (Bacillus subtilis): inactive | Activity (Ustilago maydis): Active | Activity (Nakaseomyces glabratus): Active | Activity (Penicillium sp.): Active | Activity (Aspergillus niger): Active | Activity (Escherichia coli): inactive | Activity (Streptomyces): inactive
